Experimental data published in ChEMBL document CHEMBL5724801, “EUbOPEN Chemogenomics Library - Multiplex” (2024).
Values joined by “and” are separate entries in the source; they are usually repeats but may differ in a detail not shown here. Identical values can stand only once.

System: HEK-293T
Experiment: Multiplex assay against HEK293T
Format: toxicity, cell-based
Details: human
In short: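 At seeding, live cells were stained with Hoechst33342, BioTracker Green Microtubule Cytoskeleton Dye, MitoTracker Red and Annexin V Alexa Fluor 680. After compound addition they were imaged on a CQ1 microscope at 37°C and 5% CO2, and CellPathfinder machine-learning gating sorted them into Hoechst high-intensity objects or normal cells, with normal cells further split into healthy, pyknosed or fragmented nuclei and pyknosed cells into mitotic or apoptotic. Tubulin, mitochondrial-mass and membrane-permeability phenotypes are given as per cents of cells with healthy nuclei.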

[1] = 12 h, 1 µM, compound concentration 1 uM
[2] = 12 h, 10 µM, compound concentration 10 uM
[3] = 24 h, 1 µM, compound concentration 1 uM
[4] = 24 h, 10 µM, compound concentration 10 uM
[5] = 48 h, 1 µM, compound concentration 1 uM
[6] = 48 h, 10 µM, compound concentration 10 uM

## CC(C)(O)c1cnc(N2C[C@@]3(CCC[C@](C)(Cn4cnc5ccc(C#N)cc54)C3)OC2=O)cn1 [GSK2798745]
[1]
  Population Apoptotic (%): 8.76% and 9.45%
  Population Fragmented Nuclei (%): 1.42% and 8.48%
  Population Hoechst High Intensity Objects (%): 0%
  Population Membrane Permeable-Phenotype (%): 0% and 4.17%
  Population Mitochondria Different-Phenotype (%): 40% and 37.5%
  Population Mitotic Cells (%): 91.24% and 90.55%
  Population Normal (%): 100%
  Population Pyknosed Nuclei (%): 38.92% and 76.97%
  Total Cell Count: 352 and 165
[2]
  Population Apoptotic (%): 8.93% and 6.72%
  Population Fragmented Nuclei (%): 1.58% and 0.69%
  Population Healthy Nuclei (%): 45.43% and 17.24%
  Population Hoechst High Intensity Objects (%): 0.63% and 0%
  Population Membrane Permeable-Phenotype (%): 0%
  Population Mitochondria Different-Phenotype (%): 36.11% and 20%
  Population Mitotic Cells (%): 91.07% and 93.28%
  Population Normal (%): 99.37% and 100%
  Population Pyknosed Nuclei (%): 53% and 82.07%
  Population Tubulin-Different-Phenotype (%): 24.31% and 48%
  Total Cell Count: 319 and 145
[3]
  Population Apoptotic (%): 18.02% and 17.31%
  Population Fragmented Nuclei (%): 0.94% and 3.7%
  Population Healthy Nuclei (%): 78.24% and 32.1%
  Population Hoechst High Intensity Objects (%): 0%
  Population Membrane Permeable-Phenotype (%): 2.88% and 0%
  Population Mitochondria Different-Phenotype (%): 16.31% and 11.54%
  Population Mitotic Cells (%): 81.98% and 82.69%
  Population Normal (%): 100%
  Population Tubulin-Different-Phenotype (%): 16.79% and 7.69%
[4]
  Population Apoptotic (%): 17.91% and 14.14%
  Population Fragmented Nuclei (%): 2.04% and 1.31%
  Population Healthy Nuclei (%): 63.87% and 33.99%
  Population Hoechst High Intensity Objects (%): 0%
  Population Membrane Permeable-Phenotype (%): 0.8% and 0%
  Population Mitochondria Different-Phenotype (%): 27.09% and 9.62%
  Population Mitotic Cells (%): 82.09% and 85.86%
  Population Normal (%): 100%
  Population Pyknosed Nuclei (%): 34.1% and 64.71%
  Population Tubulin-Different-Phenotype (%): 37.85% and 13.46%
  Total Cell Count: 393 and 153
[5]
  Population Fragmented Nuclei (%): 2.32% and 3.45%
  Population Healthy Nuclei (%): 86.2% and 69.4%
  Population Hoechst High Intensity Objects (%): 0% and 1.28%
  Population Membrane Permeable-Phenotype (%): 5.88% and 4.97%
  Population Mitochondria Different-Phenotype (%): 16.75% and 31.68%
  Population Mitotic Cells (%): 97.55% and 73.02%
  Population Normal (%): 100% and 98.72%
  Population Pyknosed Nuclei (%): 11.48% and 27.16%
[6]
  Population Apoptotic (%): 12.84% and 15.85%
  Population Fragmented Nuclei (%): 2.45% and 0.91%
  Population Healthy Nuclei (%): 82.72% and 61.64%
  Population Hoechst High Intensity Objects (%): 0.14% and 0%
  Population Membrane Permeable-Phenotype (%): 8.39% and 0.74%
  Population Mitochondria Different-Phenotype (%): 44.41% and 40%
  Population Mitotic Cells (%): 87.16% and 84.15%
  Population Normal (%): 99.86% and 100%
  Population Pyknosed Nuclei (%): 14.83% and 37.44%

## CCOC(=O)c1cnn(-c2ccc(NC(=O)C(Cl)=C(Cl)Cl)cc2)c1C(F)(F)F
[1]
  Population Apoptotic (%): 11.04% and 11.54%
  Population Fragmented Nuclei (%): 2.46% and 4.48%
  Population Hoechst High Intensity Objects (%): 0.27% and 0%
  Population Membrane Permeable-Phenotype (%): 0.49% and 0%
  Population Mitochondria Different-Phenotype (%): 37.44% and 16.67%
  Population Mitotic Cells (%): 88.96% and 88.46%
  Population Normal (%): 99.73% and 100%
  Population Pyknosed Nuclei (%): 42.08% and 77.61%
  Total Cell Count: 367 and 134
[2]
  Population Apoptotic (%): 29.28% and 34.92%
  Population Fragmented Nuclei (%): 10.14% and 2.8%
  Population Healthy Nuclei (%): 26.57% and 9.09%
  Population Hoechst High Intensity Objects (%): 0.35% and 0%
  Population Membrane Permeable-Phenotype (%): 1.32% and 0%
  Population Mitochondria Different-Phenotype (%): 18.42% and 46.15%
  Population Mitotic Cells (%): 70.72% and 65.08%
  Population Normal (%): 99.65% and 100%
  Population Pyknosed Nuclei (%): 63.29% and 88.11%
  Total Cell Count: 287 and 143
[3]
  Population Apoptotic (%): 14.69% and 14.29%
  Population Fragmented Nuclei (%): 1.44% and 6.88%
  Population Healthy Nuclei (%): 72.84% and 31.87%
  Population Hoechst High Intensity Objects (%): 0.18% and 0%
  Population Membrane Permeable-Phenotype (%): 2.47% and 1.96%
  Population Mitochondria Different-Phenotype (%): 18.02% and 7.84%
  Population Mitotic Cells (%): 85.31% and 85.71%
  Population Normal (%): 99.82% and 100%
  Population Pyknosed Nuclei (%): 25.72% and 61.25%
[4]
  Population Apoptotic (%): 63.22% and 90.58%
  Population Fragmented Nuclei (%): 11.84% and 6.41%
  Population Healthy Nuclei (%): 12.77% and 5.13%
  Population Hoechst High Intensity Objects (%): 3.6% and 0%
  Population Membrane Permeable-Phenotype (%): 0%
  Population Mitochondria Different-Phenotype (%): 29.27% and 37.5%
  Population Normal (%): 96.4% and 100%
  Population Pyknosed Nuclei (%): 75.39% and 88.46%
  Population Tubulin-Different-Phenotype (%): 29.27% and 37.5%
  Total Cell Count: 333 and 156
[5]
  Population Fragmented Nuclei (%): 2.62% and 2.05%
  Population Healthy Nuclei (%): 85.68% and 49.74%
  Population Hoechst High Intensity Objects (%): 0.22% and 0%
  Population Membrane Permeable-Phenotype (%): 5.07% and 1.03%
  Population Mitochondria Different-Phenotype (%): 16.62% and 27.84%
  Population Mitotic Cells (%): 94.87% and 81.91%
  Population Normal (%): 99.78% and 100%
[6]
  Population Apoptotic (%): 53.58% and 95.86%
  Population Fragmented Nuclei (%): 14.99% and 9.58%
  Population Healthy Nuclei (%): 8.65% and 3.59%
  Population Hoechst High Intensity Objects (%): 1.42% and 0.6%
  Population Membrane Permeable-Phenotype (%): 0%
  Population Mitochondria Different-Phenotype (%): 43.33% and 100%
  Population Normal (%): 98.58% and 99.4%
  Population Pyknosed Nuclei (%): 76.37% and 86.83%
  Population Tubulin-Different-Phenotype (%): 23.33% and 66.67%
  Total Cell Count: 352 and 168

## CN1C[C@H](C(=O)N[C@]2(C)O[C@@]3(O)[C@@H]4CCCN4C(=O)[C@H](Cc4ccccc4)N3C2=O)C[C@@H]2c3cccc4[nH]cc(c34)C[C@H]21.CS(=O)(=O)O [DIHYDROERGOTAMINE MESYLATE]
[1]
  Population Apoptotic (%): 38% and 46%
  Population Fragmented Nuclei (%): 6% and 3%
  Population Healthy Nuclei (%): 84% and 81%
  Population Hoechst High Intensity Objects (%): 5%
  Population Membrane Permeable-Phenotype (%): 0%
  Population Mitochondria Different-Phenotype (%): 41% and 65%
  Population Mitotic Cells (%): 61% and 53%
  Population Normal (%): 94%
  Population Pyknosed Nuclei (%): 8% and 14%
  Population Tubulin-Different-Phenotype (%): 26% and 17%
  Total Cell Count: 418 and 285
[2]
  Population Apoptotic (%): 31% and 53%
  Population Fragmented Nuclei (%): 7% and 5%
  Population Healthy Nuclei (%): 76% and 80%
  Population Hoechst High Intensity Objects (%): 9% and 11%
  Population Membrane Permeable-Phenotype (%): 0%
  Population Mitochondria Different-Phenotype (%): 48% and 61%
  Population Mitotic Cells (%): 68% and 46%
  Population Normal (%): 90% and 88%
  Population Pyknosed Nuclei (%): 15% and 13%
  Population Tubulin-Different-Phenotype (%): 29% and 23%
  Total Cell Count: 403 and 435
[3]
  Population Apoptotic (%): 28% and 51%
  Population Fragmented Nuclei (%): 9% and 7%
  Population Healthy Nuclei (%): 80% and 84%
  Population Hoechst High Intensity Objects (%): 4% and 3%
  Population Membrane Permeable-Phenotype (%): 0%
  Population Mitochondria Different-Phenotype (%): 28% and 41%
  Population Mitotic Cells (%): 71% and 48%
  Population Normal (%): 95% and 96%
  Population Pyknosed Nuclei (%): 9% and 8%
  Population Tubulin-Different-Phenotype (%): 20% and 12%
  Total Cell Count: 621 and 341
[4]
  Population Apoptotic (%): 27% and 32%
  Population Fragmented Nuclei (%): 10% and 9%
  Population Healthy Nuclei (%): 76% and 84%
  Population Hoechst High Intensity Objects (%): 5% and 6%
  Population Membrane Permeable-Phenotype (%): 0%
  Population Mitochondria Different-Phenotype (%): 33% and 39%
  Population Mitotic Cells (%): 72% and 67%
  Population Normal (%): 94% and 93%
  Population Pyknosed Nuclei (%): 13% and 6%
  Population Tubulin-Different-Phenotype (%): 26% and 16%
  Total Cell Count: 480 and 567
[5]
  Population Apoptotic (%): 29% and 28%
  Population Fragmented Nuclei (%): 14% and 12%
  Population Healthy Nuclei (%): 78% and 82%
  Population Hoechst High Intensity Objects (%): 2%
  Population Membrane Permeable-Phenotype (%): 1% and 0%
  Population Mitochondria Different-Phenotype (%): 17% and 23%
  Population Mitotic Cells (%): 70% and 71%
  Population Normal (%): 97%
  Population Pyknosed Nuclei (%): 6% and 5%
  Population Tubulin-Different-Phenotype (%): 11% and 9%
  Total Cell Count: 1011 and 524
[6]
  Population Apoptotic (%): 22% and 31%
  Population Fragmented Nuclei (%): 15%
  Population Healthy Nuclei (%): 76% and 77%
  Population Hoechst High Intensity Objects (%): 2% and 1%
  Population Membrane Permeable-Phenotype (%): 0%
  Population Mitochondria Different-Phenotype (%): 20% and 21%
  Population Mitotic Cells (%): 77% and 68%
  Population Normal (%): 97% and 98%
  Population Pyknosed Nuclei (%): 7% and 6%
  Population Tubulin-Different-Phenotype (%): 12% and 11%
  Total Cell Count: 778 and 793
